According to ChEMBL document CHEMBL1157063, “Gymnochromes E and F, cytotoxic phenanthroperylenequinones from a deep-water crinoid, Holopus rangii” (J Nat Prod, 2010):
Values after ≈ are worked out from the molar mass of the structure shown. Active and inactive are the calls of the source. The rule behind the calls is not given here.

Tests used:
[1] = system: DLD-1; experiment: Cytotoxicity against human DLD1 cells at 5.2 uM after 48 hrs by MTT assay; type: functional, cell-based
[2] = system: Pseudomonas aeruginosa; experiment: Antibacterial activity against Pseudomonas aeruginosa after 18 hrs by microdilution broth method; type: functional, organism-based
How it was run: (§1)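 Reference strains: S. aureus ATCC 29213, methicillin-resistant S. aureus ATCC 700787, P. aeruginosa ATCC 27853 and C. albicans ATCC 44506. Method as previously described elsewhere.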

[3] = target: Induced myeloid leukemia cell differentiation protein Mcl-1 (Homo sapiens, UniProt Q07820); experiment: Inhibition of MCL1 binding to Bak by FRET assay
[4] = system: PANC-1; experiment: Cytotoxicity against human PANC1 cells at 6.4 uM after 48 hrs by MTT assay; type: functional, cell-based
[5] = system: Candida albicans; experiment: Antifungal activity against Candida albicans after 18 hrs by microdilution broth method; type: functional, organism-based; how it was run: as §1
[6] = system: PANC-1; experiment: Cytotoxicity against human PANC1 cells at 5.2 uM after 48 hrs by MTT assay; type: functional, cell-based
[7] = target: Histone deacetylase 1 (Homo sapiens, UniProt Q13547); experiment: Inhibition of human HDAC1 assessed as [3H]acetate release after 90 mins by scintillation counting
[8] = system: NCI/ADR-RES; experiment: Cytotoxicity against human NCI/ADR-RES cells after 48 hrs by MTT assay; type: functional, cell-based
How it was run: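 NCI/ADR-RES (formerly MCF-7/ADR) is a multidrug-resistant human ovarian carcinoma line from the NCI-Frederick tumor/cell line repository. It was scored for inhibition of proliferation using a previously described protocol. Each sample was run at least three times to derive the final IC50.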

[9] = system: Staphylococcus aureus; experiment: Antibacterial activity against methicillin-resistant Staphylococcus aureus after 18 hrs by microdilution broth method; type: functional; how it was run: as §1
[10] = system: NCI/ADR-RES; experiment: Cytotoxicity against human NCI/ADR-RES cells at 5.2 uM after 48 hrs by MTT assay; type: functional, cell-based
[11] = system: Staphylococcus aureus; experiment: Antibacterial activity against Staphylococcus aureus after 18 hrs by microdilution broth method; type: functional; how it was run: as §1
[12] = system: DLD-1; experiment: Cytotoxicity against human DLD1 cells at 6.4 uM after 48 hrs by MTT assay; type: functional, cell-based

Chain of Induced myeloid leukemia cell differentiation protein Mcl-1 (Q07820 whole entry): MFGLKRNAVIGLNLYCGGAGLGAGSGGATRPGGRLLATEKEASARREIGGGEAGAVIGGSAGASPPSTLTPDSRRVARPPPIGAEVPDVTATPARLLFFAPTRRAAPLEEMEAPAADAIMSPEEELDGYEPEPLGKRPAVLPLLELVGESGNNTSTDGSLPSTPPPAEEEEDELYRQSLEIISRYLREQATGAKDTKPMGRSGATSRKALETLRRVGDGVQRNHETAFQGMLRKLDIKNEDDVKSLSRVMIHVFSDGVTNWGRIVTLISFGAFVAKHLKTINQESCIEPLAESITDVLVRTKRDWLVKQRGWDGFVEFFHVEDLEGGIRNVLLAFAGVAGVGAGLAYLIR
Chain of Histone deacetylase 1 (Q13547 whole entry): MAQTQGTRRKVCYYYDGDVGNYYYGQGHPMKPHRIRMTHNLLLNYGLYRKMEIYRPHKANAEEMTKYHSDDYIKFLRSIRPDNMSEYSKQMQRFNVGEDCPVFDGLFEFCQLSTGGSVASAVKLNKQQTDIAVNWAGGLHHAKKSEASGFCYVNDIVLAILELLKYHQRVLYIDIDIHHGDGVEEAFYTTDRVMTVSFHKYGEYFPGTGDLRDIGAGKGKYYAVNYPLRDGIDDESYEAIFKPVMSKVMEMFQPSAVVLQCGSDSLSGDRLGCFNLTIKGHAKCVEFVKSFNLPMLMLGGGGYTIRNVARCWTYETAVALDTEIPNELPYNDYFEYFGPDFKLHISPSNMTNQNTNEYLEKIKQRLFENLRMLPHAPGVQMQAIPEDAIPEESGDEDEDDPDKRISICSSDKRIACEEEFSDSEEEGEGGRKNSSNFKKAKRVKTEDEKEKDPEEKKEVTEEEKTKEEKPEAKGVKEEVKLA

Structure (SMILES)	Activity [1]	Activity [2]	Activity [3]	Activity [4]	Activity [5]	Activity [6]	Activity [7]	Activity [8]	Activity [9]	Activity [10]	Activity [11]	Activity [12]	IC50 [3]	MIC [9]	MIC [11]	IC50 [7]	IC50 [8]
O=C(O)c1cc(O)c2c(c1)C(=O)c1cc(O)cc(O)c1C2=O	inactive	inactive	inactive	inactive	inactive	inactive	inactive	inactive	inactive	inactive	inactive	inactive	–	–	–	–	–
CCC[C@@H](O)Cc1c(Br)c(O)c2c(=O)c3c(O)c(Br)c(O)c4c5c(O)c(Br)c(O)c6c(=O)c7c(O)c(Br)c(C[C@H](O)CCC)c8c1c2c(c34)c(c65)c78 [GYMNOCHROME F]	inactive	inactive	–	–	inactive	inactive	–	–	–	inactive	–	–	3.3 µM	12.5 µg/mL (≈ 13 µM)	12.5 µg/mL (≈ 13 µM)	–	–
CCC[C@@H](O)Cc1c(Br)c(O)c2c(=O)c3c(O)cc(O)c4c5c(O)cc(O)c6c(=O)c7c(O)c(Br)c(C[C@H](C)O)c8c1c2c(c34)c(c65)c78 [GYMNOCHROME E]	–	inactive	–	inactive	inactive	–	–	–	–	–	–	inactive	–	25 µg/mL (≈ 32.1 µM)	25 µg/mL (≈ 32.1 µM)	10.9 µM	3.5 µM
O=C(O)c1cc(O)c2c(c1)C(=O)c1cc(O)c(Br)c(O)c1C2=O	inactive	inactive	inactive	inactive	inactive	inactive	inactive	inactive	inactive	inactive	inactive	inactive	–	–	–	–	–
